Laboratory results taken from ChEMBL document CHEMBL4732105, “First orally bioavailable prodrug of proteolysis targeting chimera (PROTAC) degrades cyclin-dependent kinases 2/4/6 in vivo” (Eur J Med Chem, 2021).
Calls of active or inactive are those of the source. No cut-off for these calls is given here.

Tests used:
A-375 [1] = assay: Induction of cell cycle arrest in human A-375 cells assessed as accumulation at G0/G1 phase upto […] incubated for 48 hrs by propidium iodide staining based flow cytometry; format: functional
Summary of the method: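 Tumor cells incubated 48 h in complete medium with compound or DMSO at various concentrations, stained with propidium iodide, and DNA content read by flow cytometry. G0/G1, S and G2/M fractions reported; mean ± SD, n = 3, Student's t-test.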

[2] = target: T1, Protein cereblon/Cyclin-dependent kinase 4 (Mus musculus) (UniProt P30285+Q8C7D2); assay: Protac activity at CRBN/CDK4 in mouse B16F10 cells assessed as induction of CDK4 protein degradation after 12 hrs by Western blot analysis; format: cell-based; details: B16-F10, dose 62.5-1000 nM
Summary of the method: (§1)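 B16F10 and A375 cells treated with DMSO or serial dilutions of compound for 12 h (concentration series), or for the indicated times (time course). CDK2, CDK4 and CDK6 protein levels determined by western blot.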

[3] = target: T1, Protein cereblon/Cyclin-dependent kinase 4 (Mus musculus); assay: Protac activity at CRBN/CDK4 in mouse B16F10 cells assessed as induction of CDK4 protein degradation at 500 nM by Western blot analysis; format: cell-based; details: B16-F10, time hrs <=12, TDE = time-dependent effect; summary of the method: as §1
[4] = target: Protein cereblon/Cyclin-dependent kinase 6 (Homo sapiens) (UniProt Q00534+Q96SW2); assay: Protac activity at CRBN/CDK6 in human A-375 cells assessed as induction of CDK6 protein degradation at 1000 nM by Western blot analysis; format: cell-based; details: time hrs <=12, TDE = time-dependent effect; summary of the method: as §1
[5] = target: T1, Protein cereblon/Cyclin-dependent kinase 4 (Mus musculus); assay: Protac activity at CRBN/CDK4 in mouse B16F10 cells assessed as induction of CDK4 protein degradation at 100 nM for 6 hrs in presence of proteasome inhibitor MG132 by Western blot analysis; format: cell-based; details: B16-F10
Summary of the method: (§2)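 B16F10 cells pre-treated 2 h with DMSO, pomalidomide (10 μM), MG132 (20 μM) or a parent CDK ligand, then exposed to 100 nM degrader for 6 h. CDK2/4/6 protein levels read by western blot.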

B16-F10 [6] = assay: Induction of apoptosis in mouse B16F10 cells incubated for 48 hrs by Annexin V-FITC/PI staining based flow cytometry; format: functional, cell-based; details: dose nM <=1000, time 48.0 hrs
B16-F10 [7] = assay: Induction of apoptosis in mouse B16F10 cells assessed as increase in cleaved PARP level incubated for 48 hrs by Western blot analysis; format: functional, cell-based; details: dose nM <=1000, time 48.0 hrs
Summary of the method: (§3)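 A375 and B16F10 cells incubated with compound for 48 h. Cleaved caspase-3, cleaved PARP, total P53, Bcl-2 and Bax measured by western blot.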

B16-F10 [8] = assay: Induction of apoptosis in mouse B16F10 cells assessed as increase in cleaved caspase 3 level incubated for 48 hrs by Western blot analysis; format: functional, cell-based; details: dose nM <=1000, time 48.0 hrs; summary of the method: as §3
B16-F10 [9] = assay: Induction of apoptosis in mouse B16F10 cells assessed as increase in P-53 level upto 1000 nM incubated for 48 hrs by Western blot analysis; format: functional, cell-based; details: dose nM <=1000, time 48.0 hrs; summary of the method: as §3
B16-F10 [10] = assay: Induction of apoptosis in mouse B16F10 cells assessed as increase in bax level upto 1000 nM incubated for 48 hrs by Western blot analysis; format: functional, cell-based; details: dose nM <=1000, time 48.0 hrs; summary of the method: as §3
[11] = Cmax in Sprague-Dawley rat at 200 mg/kg, po; format: ADME, organism-based; parameters: route oral, dose 200 mg/kg; details: in vivo
Summary of the method: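 Single oral dose of 200 mg/Kg to SD rats (n = 3). Prodrug and released active degrader quantified in plasma over 0–12 h; Cmax, Tmax and AUC0-12 derived by non-compartmental model.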

[12] = Cmax in Sprague-Dawley rat at 10 mg/kg, iv; format: ADME, organism-based; parameters: route intravenous, dose 10 mg/kg; details: in vivo
[13] = Tmax in Sprague-Dawley rat at 10 mg/kg, iv; format: ADME, organism-based; details: in vivo
Summary of the method: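 SD rats, n = 3, single dose of prodrug: IV by tail vein at 10 mg/Kg, or PO at 200 mg/Kg. Plasma levels of prodrug and released active degrader followed over 0–12 h. Parameters derived by a non-compartmental model.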

[14] = target: Protein cereblon/Cyclin-dependent kinase 2 (Mus musculus) (UniProt P97377+Q8C7D2); assay: Protac activity at CRBN/CDK2 in mouse B16F10 cells assessed as induction of CDK2 protein degradation at 100 nM for 6 hrsin presence of methyl 6-(7-cyclopentyl-6-(dimethylcarbamoyl)-7H-pyrrolo[2,3-d]pyrimidin-2-ylamino)nicotinate by Western blot analysis; format: cell-based; details: B16-F10, time 6.0 hrs; summary of the method: as §2
[15] = target: T1, Protein cereblon/Cyclin-dependent kinase 4 (Mus musculus); assay: Protac activity at CRBN/CDK4 in mouse B16F10 cells assessed as induction of CDK4 protein degradation at 100 nM for 6 hrsin presence of methyl 6-(7-cyclopentyl-6-(dimethylcarbamoyl)-7H-pyrrolo[2,3-d]pyrimidin-2-ylamino)nicotinate by Western blot analysis; format: cell-based; details: B16-F10, time 6.0 hrs; summary of the method: as §2
[16] = target: Protein cereblon/Cyclin-dependent kinase 6 (Mus musculus) (UniProt Q8C7D2+Q64261); assay: Protac activity at CRBN/CDK6 in mouse B16F10 cells assessed as induction of CDK6 protein degradation at 100 nM for 6 hrsin presence of Ribociclib by Western blot analysis; format: cell-based; details: B16-F10, time 6.0 hrs
B16-F10 [17] = assay: Induction of apoptosis in mouse B16F10 cells assessed as late apoptotic cells at 250 nM incubated for 48 hrs by Annexin V-FITC/PI staining based flow cytometry (reference value: 0.551%); format: functional
B16-F10 [18] = assay: Induction of apoptosis in mouse B16F10 cells assessed as late apoptotic cells at 500 nM incubated for 48 hrs by Annexin V-FITC/PI staining based flow cytometry (reference value: 0.551%); format: functional
A-375 [19] = assay: Induction of apoptosis in human A-375 cells assessed as viable cells at 250 nM incubated for 48 hrs by Annexin V-FITC/PI staining based flow cytometry (reference value: 93.3%); format: functional; details: read-out: Activity
A-375 [20] = assay: Induction of apoptosis in human A-375 cells assessed as viable cells at 1000 nM incubated for 48 hrs by Annexin V-FITC/PI staining based flow cytometry (reference value: 93.3%); format: functional; details: read-out: Activity
A-375 [21] = assay: Induction of apoptosis in human A-375 cells assessed as early apoptotic cells at 250 nM incubated for 48 hrs by Annexin V-FITC/PI staining based flow cytometry (reference value: 2.82%); format: functional
A-375 [22] = assay: Induction of apoptosis in human A-375 cells assessed as early apoptotic cells at 500 nM incubated for 48 hrs by Annexin V-FITC/PI staining based flow cytometry (reference value: 2.82%); format: functional
A-375 [23] = assay: Induction of apoptosis in human A-375 cells assessed as early apoptotic cells at 1000 nM incubated for 48 hrs by Annexin V-FITC/PI staining based flow cytometry (reference value: 2.82%); format: functional
A-375 [24] = assay: Induction of apoptosis in human A-375 cells assessed as late apoptotic cells at 250 nM incubated for 48 hrs by Annexin V-FITC/PI staining based flow cytometry (reference value: 3.28%); format: functional
B16-F10 [25] = assay: Induction of cell cycle arrest in mouse B16-F10 cells assessed as accumulation at G2 phase at 50 uM incubated for 48 hrs by propidium iodide staining based flow cytometry (reference value: 18.22%); format: functional
B16-F10 [26] = assay: Induction of cell cycle arrest in mouse B16-F10 cells assessed as accumulation at G2 phase at 100 uM incubated for 48 hrs by propidium iodide staining based flow cytometry (reference value: 18.22%); format: functional

T1 sequence (P30285 whole entry, looked up): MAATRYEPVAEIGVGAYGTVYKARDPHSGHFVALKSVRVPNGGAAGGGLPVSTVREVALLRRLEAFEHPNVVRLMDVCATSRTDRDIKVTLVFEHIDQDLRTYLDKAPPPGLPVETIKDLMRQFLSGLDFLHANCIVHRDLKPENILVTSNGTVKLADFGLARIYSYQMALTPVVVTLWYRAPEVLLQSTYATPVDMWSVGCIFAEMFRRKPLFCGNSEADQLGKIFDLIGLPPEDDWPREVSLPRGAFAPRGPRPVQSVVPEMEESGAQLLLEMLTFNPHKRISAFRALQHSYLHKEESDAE
T1 sequence (Q8C7D2 whole entry, looked up): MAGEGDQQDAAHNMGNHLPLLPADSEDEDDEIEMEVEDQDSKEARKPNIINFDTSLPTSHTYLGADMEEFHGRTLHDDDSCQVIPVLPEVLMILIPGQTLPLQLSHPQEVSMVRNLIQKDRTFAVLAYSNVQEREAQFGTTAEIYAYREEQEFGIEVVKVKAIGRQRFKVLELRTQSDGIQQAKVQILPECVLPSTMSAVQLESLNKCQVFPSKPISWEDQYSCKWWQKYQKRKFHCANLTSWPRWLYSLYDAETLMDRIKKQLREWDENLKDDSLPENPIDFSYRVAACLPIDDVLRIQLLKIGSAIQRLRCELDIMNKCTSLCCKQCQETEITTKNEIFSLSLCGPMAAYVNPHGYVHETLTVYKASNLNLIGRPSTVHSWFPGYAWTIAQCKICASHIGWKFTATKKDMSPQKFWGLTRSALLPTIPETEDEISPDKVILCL
Chain of Protein cereblon/Cyclin-dependent kinase 2 (Mus musculus) (Q8C7D2 whole entry, looked up, other chains not shown): as the sequence (Q8C7D2 whole entry, looked up) above
Chain of Protein cereblon/Cyclin-dependent kinase 6 (Mus musculus) (Q64261 whole entry, looked up): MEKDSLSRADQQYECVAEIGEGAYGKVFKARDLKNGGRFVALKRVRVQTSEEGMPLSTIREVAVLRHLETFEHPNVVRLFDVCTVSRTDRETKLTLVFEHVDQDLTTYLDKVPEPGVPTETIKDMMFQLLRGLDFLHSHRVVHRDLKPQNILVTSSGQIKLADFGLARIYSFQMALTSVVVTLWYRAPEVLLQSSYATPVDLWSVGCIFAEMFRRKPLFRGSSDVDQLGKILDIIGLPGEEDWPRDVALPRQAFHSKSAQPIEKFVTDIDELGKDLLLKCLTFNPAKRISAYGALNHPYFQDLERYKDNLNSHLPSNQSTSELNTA
Chain of Protein cereblon/Cyclin-dependent kinase 6 (Mus musculus) (Q8C7D2 whole entry, looked up): as the sequence (Q8C7D2 whole entry, looked up) above
Chain of Protein cereblon/Cyclin-dependent kinase 6 (Homo sapiens) (Q00534 whole entry, looked up): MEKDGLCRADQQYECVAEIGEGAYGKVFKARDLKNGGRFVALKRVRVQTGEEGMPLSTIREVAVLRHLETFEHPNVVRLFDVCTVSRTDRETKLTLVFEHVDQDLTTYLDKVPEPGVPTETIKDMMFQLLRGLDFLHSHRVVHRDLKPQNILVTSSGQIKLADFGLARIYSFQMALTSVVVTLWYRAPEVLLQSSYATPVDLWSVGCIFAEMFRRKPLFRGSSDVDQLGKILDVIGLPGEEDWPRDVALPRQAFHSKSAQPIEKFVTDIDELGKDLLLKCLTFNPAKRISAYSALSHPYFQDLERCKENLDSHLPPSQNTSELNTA
Chain of Protein cereblon/Cyclin-dependent kinase 6 (Homo sapiens) (Q96SW2 whole entry, looked up): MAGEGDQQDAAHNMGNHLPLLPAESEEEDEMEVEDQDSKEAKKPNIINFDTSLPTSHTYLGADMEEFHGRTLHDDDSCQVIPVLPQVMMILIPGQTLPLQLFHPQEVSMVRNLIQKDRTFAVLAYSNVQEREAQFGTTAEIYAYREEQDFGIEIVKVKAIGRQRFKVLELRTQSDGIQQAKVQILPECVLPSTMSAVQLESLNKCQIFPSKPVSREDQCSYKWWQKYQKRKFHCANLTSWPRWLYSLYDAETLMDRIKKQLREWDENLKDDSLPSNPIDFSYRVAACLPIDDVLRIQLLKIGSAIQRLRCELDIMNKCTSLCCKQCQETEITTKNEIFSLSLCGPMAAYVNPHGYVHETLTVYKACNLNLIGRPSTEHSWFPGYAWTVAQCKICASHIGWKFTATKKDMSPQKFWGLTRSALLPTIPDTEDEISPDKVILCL

Activity [2]: Dose-dependent effect | Activity [3]: Tde | Activity [4]: Tde | Activity [5]: inactive | Cmax [11]: 692 µg/mL | Cmax [12]: 59.9 µg/mL | Tmax [13]: 45 min | Activity [14]: inactive | Activity [15]: inactive | Activity [16]: inactive
SMILES: CN(C)C(=O)c1cc2cnc(Nc3ccc(C(=O)NCCCCCCNc4cccc5c4C(=O)N(C4CCC(=O)NC4=O)C5=O)cc3)nc2n1C1CCCC1 (stereo unspecified)
Activity (A-375 [1]): Active | Activity (B16-F10 [6]): Dose-dependent effect | Activity (B16-F10 [7]): Dose-dependent effect | Activity (B16-F10 [8]): Dose-dependent effect | Activity (B16-F10 [9]): Active | Activity (B16-F10 [10]): Active | Activity (B16-F10 [17]): 6.13% | Activity (B16-F10 [18]): 1.63% | viability at 0.25 µM (A-375 [19]): 90.5% | viability at 1 µM (A-375 [20]): 55.2% | Activity (A-375 [21]): 5.54% | Activity (A-375 [22]): 9.59% | Activity (A-375 [23]): 29.3% | Activity (A-375 [24]): 3.78% | Activity (B16-F10 [25]): 22.66% | Activity (B16-F10 [26]): 30.56%
